# Assay outcomes deposited in PubChem by several laboratories.
# MT1-MMP act inh: inhibitors of human MT1-MMP activation. P50281. HT1080 RFP-PRO-GFP cells, GFP/RFP ratio fluorescence, overnight; percent of plate control window, DMSO zero. GFP/RFP ratio change, % at 20 µM. 0.061% of 360,000 active. AID 651647;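 active = GFP/RFP ratio change of at least 30% with cell ATP level not reduced by more than half and red fluorescence within 50% of control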
#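 Test system: HT1080 cells expressing an RFP-PRO-GFP fluorescent reporter construct / Compound dosing: single-point 20 µM compound, 1% DMSO / Schedule: cells overnight before dosing, compound overnight, 37 °C, 5% CO2 / Evaluation: GFP/RFP fluorescence ratio / Control set: DMSO and RFP-L50D-GFP cell wells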
# DAGLB inhibitor: blocks human DAGLB lipase activity. 0.059% of 340,000 active. HEK293T DAGLB membrane lysate, EnzChek fluorogenic substrate. Q8NCG7. AID 504411. inhibition, % at 5.17 µM; in the data active = inhibition above about 34%;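 note: 0% = enzyme with vehicle and 100% = wells lacking enzyme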
# NRP1-CendR mod: alters CendR peptide binding to human NRP-1. AID 602438. inhibition, % at 25 µM. 0.85% of 360,000 active. O14786. FAM-RPARPAR peptide binding to NRP-1, fluorescence polarization;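 active = inhibition or corrected inhibition above about 18%, plus a signal ratio from 0.5 to 1.5, limit read from the data, passing the limit was not always enough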
# Target sequence (O14786 whole entry, looked up): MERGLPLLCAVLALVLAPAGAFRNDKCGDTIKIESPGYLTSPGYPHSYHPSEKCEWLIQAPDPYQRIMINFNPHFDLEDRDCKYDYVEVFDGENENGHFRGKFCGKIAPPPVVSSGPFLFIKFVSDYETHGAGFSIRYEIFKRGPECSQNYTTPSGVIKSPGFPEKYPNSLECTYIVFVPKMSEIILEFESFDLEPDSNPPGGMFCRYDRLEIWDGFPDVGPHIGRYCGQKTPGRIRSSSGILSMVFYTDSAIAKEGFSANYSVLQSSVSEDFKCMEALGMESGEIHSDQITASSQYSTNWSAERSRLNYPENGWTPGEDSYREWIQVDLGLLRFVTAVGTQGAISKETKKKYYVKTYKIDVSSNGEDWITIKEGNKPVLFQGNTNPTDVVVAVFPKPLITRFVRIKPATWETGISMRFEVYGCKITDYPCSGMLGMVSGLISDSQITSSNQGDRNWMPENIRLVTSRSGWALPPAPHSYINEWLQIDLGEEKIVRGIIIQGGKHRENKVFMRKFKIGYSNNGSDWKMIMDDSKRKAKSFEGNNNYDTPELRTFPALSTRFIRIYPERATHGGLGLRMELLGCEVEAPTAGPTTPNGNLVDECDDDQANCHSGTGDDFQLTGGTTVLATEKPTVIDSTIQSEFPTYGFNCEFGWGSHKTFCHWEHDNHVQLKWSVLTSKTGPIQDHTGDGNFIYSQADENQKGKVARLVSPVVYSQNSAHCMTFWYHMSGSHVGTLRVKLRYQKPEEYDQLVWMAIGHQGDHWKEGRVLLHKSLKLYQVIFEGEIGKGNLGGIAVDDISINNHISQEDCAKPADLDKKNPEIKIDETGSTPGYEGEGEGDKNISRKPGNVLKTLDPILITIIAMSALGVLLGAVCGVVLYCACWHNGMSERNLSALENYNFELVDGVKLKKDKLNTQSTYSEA
# Myeloid diff 2: myeloid differentiation induction; ER-HoxA9 myeloid progenitors, lysozyme-GFP differentiation, flow cytometry; calls only at 10 µM; 1% of 360,000 active;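 active = normalized GFP-positive differentiation at or above the plate's own cutoff, the solvent-only control mean plus 3 SD; inconclusive = no clear call, values can overlap the other calls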;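 note: cells exposed to compound for four days before flow analysis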
# MIN6 prolif: inducers of beta-cell replication in MIN6 cells | MIN6 cells proliferation, ATPlite luminescence, 48 h; cells starved in 0.2% serum; 100% = growth in 10% serum | AID 2380 | proliferation, % at 10 µM | 0.29% of 330,000 active;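 active = compounds whose signal lies at least 3.5 SD above the mean of all wells on their plate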;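 note: 0% = DMSO-treated cells in low-serum medium and 100% = 10% serum control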
# SENP1 FRET inh: SENP1 (human) catalytic domain inhibition. Q9P0U3. recombinant SENP1 catalytic domain, CyPet-SUMO1-YPet FRET cleavage. inhibition, % at 10 µM. 0.21% of 360,000 active. AID 624204;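 active = inhibition at least 30% at 10 µM, raw YFP signal under a set limit, fluorescence ratio 0.5 to 1.5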;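 note: 0% = enzyme with DMSO and 100% = no enzyme wells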
#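 Test system: hSENP1 catalytic domain, recombinant; Amount: 20 pM final SENP1 enzyme; Medium: Tris pH 8 buffer plus EDTA, NaCl, BME, BSA, NP40, catalase; Schedule: 50 min enzyme reaction, room temperature, light-protected; Technique: FRET fluorescence in CFP and YFP emission channels; Controls: no-enzyme wells low, DMSO-plus-enzyme wells high control.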
# * marks the source's active call; other numbers are inactive results; i = inactive; ? = inconclusive; . = no result shown; + = active, no number. An excerpt weighted towards active compounds, which were near 2.4% of everything screened.
SMILES,MT1-MMP act inh,DAGLB inhibitor,NRP1-CendR mod,Myeloid diff 2,MIN6 prolif,SENP1 FRET inh
CCCCN1C(=O)/C(=C2/Sc3ccc(OC)cc3N2CC)SC1=S,-108.6,-1.0,-42.9,i,-3.5,-35.7
COc1ccc(C(=O)c2nccc3cc(OC)c(OC)cc23)cc1OC,-4.8,-2.8,26.4*,i,0.2,24.2
O=c1[nH]c2ccccc2c2nc3ccccn3c12,4.6,-1.0,-6.2,i,-3.0,0.1
Cc1nc(C(=O)Nc2cc(Cl)ccc2Cl)nn1-c1cc(OC(C)C)c(Cl)cc1Cl,5.5,-1.3,1.3,i,-5.2,0.7
CSc1ccc(C2=CC(=O)C[C@H](c3ccc(Cl)cc3)C2)cc1,-0.1,-18.8,27.8*,i,-4.6,-12.3
COCCNC(=O)C1CC(c2ccc(C(F)(F)F)cc2)=NO1 (stereo unspecified),1.3,-3.3,27.9*,i,-0.6,4.7
CCOc1ccc2nc(SCC(=O)N3c4ccccc4Sc4ccccc43)c(C#N)cc2c1,-17.5,-4.9,-20.0,+,0.0,-36.9
CCOc1ccc(OC(=O)C(CCS(C)(=O)=O)N2C(=O)c3ccccc3C2=O)cc1 (stereo unspecified),0.3,-1.1,23.9,+,-2.7,1.7
CCOC(=O)C1=C(CSc2nccn2C)NC(=O)NC1c1cc(C)ccc1C (stereo unspecified),-1.7,0.5,25.8*,i,-4.4,1.0
O=C(CC1NC(=O)NC1=O)Nc1ccccc1 (stereo unspecified),3.6,0.3,26.9*,i,0.5,4.5
Cn1cnc([N+](=O)[O-])c1NC(C)(C)C,4.6,1.2,29.4*,i,-2.7,0.2
COc1ccc(C(=S)N2CCOCC2)cc1OC(=O)c1ccccc1,0.7,-4.1,-7.3,i,-1.4,-1.5
COC(=O)c1ccccc1NS(=O)(=O)c1ccc2c(c1)oc(=O)n2C,0.0,-2.5,0.8,i,-1.0,4.2
COc1ccc(-c2cc(C(F)(F)F)nc(SCC(=O)NCCN3CCOCC3)n2)cc1OC,-0.9,1.7,31.1*,i,-1.6,-0.6
Cc1cc2c(=O)[nH]cnc2s1,2.8,-0.9,43.2*,i,-2.2,-3.1
CCN1CCc2c(sc(NC(=O)Cc3ccccc3)c2C(N)=O)C1,2.3,-5.3,7.0,i,-1.2,-31.4
O/N=C/c1cc(Br)cs1,-2.1,-3.9,-1.9,i,-1.5,2.5
C#CCOCCOCCOCCNc1nc(N2CCN(C(=O)C([C@@H](C)O)n3cc([C@@H](N)CCCCN)nn3)CC2)nc(N2CCN(C(=O)[C@H](CCCCN)n3cc([C@@H](N)[C@H](C)CC)nn3)CC2)n1 (stereo partly specified),0.1,-2.7,3.3,i,-2.9,0.9
COc1ccc(S(=O)(=O)N2CCN(CCOc3ccc(Br)cc3)CC2)cc1OC,6.9,-1.0,4.6,i,-4.9,2.5
Cc1ccc(S(=O)(=O)N2CCN(c3ncnc4sccc34)CC2)cc1,-7.6,-1.7,13.4,i,-7.0,0.7
O=c1[nH]c2ccccc2nc1/C=C/c1ccc(O)cc1,-38.8,-0.4,-55.0,+,-3.5,-27.4
CCOCCCNC(=O)C(c1ccc(C)cc1)N(Cc1cccs1)C(=O)c1ccccc1O (stereo unspecified),-6.8,-4.4,29.3*,i,-1.1,0.9
O=C(/C=C/c1ccc2ccccc2n1)c1cc(Br)ccc1O,-32.8,1.3,-71.4,+,-5.3,-37.4
Cc1c(-c2cccc(NC(=O)c3cccs3)c2)nc2ncccn12,0.2,-2.0,-10.5,i,0.0,-9.4
CCCCCn1c(NC(=O)c2ccco2)c(S(=O)(=O)c2ccc(C)cc2)c2nc3ccccc3nc21,-15.9,-7.7,-16.1,+,-3.9,-23.1
Cc1ccc(-n2ccnc2SCC(=O)O)c(C)c1,9.3,-3.6,31.0*,i,-5.0,1.8
COc1cc(/C=N/NC(=O)c2cccc([N+](=O)[O-])c2)ccc1OC(=O)c1ccco1,5.4,-1.9,9.4,i,-2.4,3.3
Cc1sc2nc(CSc3nc4ccccc4c(=O)n3CCCN3CCOCC3)[nH]c(=O)c2c1C,-23.3,-0.6,-101.6,+,-3.6,-18.4
c1ccc(C2CC(c3ccccc3)n3c(nc4ccccc43)N2)cc1 (stereo unspecified),7.0,2.0,24.3*,i,0.0,7.2
